Measured values from ChEMBL document CHEMBL4842360, “Discovery of a Bicyclic Peptidyl Pan-Ras Inhibitor” (J Med Chem, 2021).

Key:
NCI-H358 [1] = test: Antiproliferative activity against human NCI-H358 cells incubated for 96 hrs by Celltiter-Glo assay; format: functional, cell-based; conditions: Homo sapiens, NCI-H358, 96 h; read-out: EC50
GTPase KRas = GTPase KRas (Homo sapiens, UniProt P01116, G12V); test: Inhibition of His6-tagged KRas G12V mutant (unknown origin) expressed in Escherichia coli BL21(DE3) cells assessed as reduction in Ras/GST-fused Raf RBD interaction incubated for 1 hr by HTRF assay
NCI-H358 [2] = test: Antiproliferative activity against human NCI-H358 cells incubated for 96 hrs by MTT assay; format: functional, cell-based
Outline: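 H358 cells at 5,000/well, grown overnight, treated with serially diluted peptide (0–40 μM) in 10% FBS medium for 96 h at 37 °C. MTT added for 4 h, formazan solubilized overnight in SDS-HCl, absorbance read at 570 nm.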

[3] = Homo sapiens, NCI-H358, 96 h, read-out: EC50

Chain of GTPase KRas (P01116 whole entry G12V, the tested form may be a part): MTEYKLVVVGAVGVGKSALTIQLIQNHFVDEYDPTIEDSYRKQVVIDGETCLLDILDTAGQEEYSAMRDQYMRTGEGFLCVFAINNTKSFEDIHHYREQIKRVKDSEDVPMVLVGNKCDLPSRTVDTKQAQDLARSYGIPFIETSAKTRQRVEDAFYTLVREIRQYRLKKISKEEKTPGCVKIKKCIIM

C[C@@H]1NC(=O)[C@@H](Cc2ccccc2)NC(=O)[C@@H]2CCCCNC(=O)c3cc(cc(c3)C(=O)N[C@H](Cc3ccc4ccccc4c3)C(=O)N[C@@H](CO)C(=O)N[C@@H](CC(N)=O)C(=O)N[C@H](Cc3ccc4ccccc4c3)C(=O)N[C@@H](c3ccccc3)C(=O)N2)C(=O)NC[C@@H](C(=O)N[C@@H](CC(N)=O)C(=O)N[C@H](CCCNC(=N)N)C(=O)N[C@@H](Cc2ccc(F)c(F)c2)C(=O)N[C@H](C)C(N)=O)NC(=O)[C@H](CCCNC(=N)N)NC(=O)[C@@H](CCCNC(=N)N)NC1=O gave an EC50 (NCI-H358 [1]) of 4.4 µM and an IC50 (GTPase KRas; read-out: IC50) of 0.5 µM.
With C[C@@H]1NC(=O)[C@@H](Cc2ccccc2)NC(=O)[C@@H]2CCCCNC(=O)c3cc(cc(c3)C(=O)N[C@H](Cc3ccc4ccccc4c3)C(=O)N[C@@H](CO)C(=O)N[C@@H](CCC(N)=O)C(=O)N[C@H](Cc3ccc4ccccc4c3)C(=O)N[C@@H](c3ccccc3)C(=O)N2)C(=O)NC[C@@H](C(=O)N2CCC[C@@H]2C(=O)N[C@H](CCCNC(=N)N)C(=O)N[C@H](Cc2ccc3ccccc3c2)C(=O)N[C@@H](CCC(=O)O)C(N)=O)NC(=O)[C@H](CCCNC(=N)N)NC(=O)[C@@H](CCCNC(=N)N)NC1=O the IC50 (GTPase KRas) was “Not Active”.
In the case of CC(C)C[C@@H](NC(=O)[C@H](CCC(N)=O)NC(=O)CNC(=O)[C@@H]1CNC(=O)c2cc3cc(c2)C(=O)N[C@H](Cc2ccc4ccccc4c2)C(=O)N[C@@H](CO)C(=O)N[C@@H](CCC(N)=O)C(=O)N[C@H](Cc2ccc4ccccc4c2)C(=O)N[C@@H](c2ccccc2)C(=O)N[C@@H](CCCCNC3=O)C(=O)N[C@H](Cc2ccccc2)C(=O)N[C@@H](C)C(=O)N[C@H](CCCNC(=N)N)C(=O)N[C@@H](CCCNC(=N)N)C(=O)N1)C(=O)N[C@H](CCCNC(=N)N)C(=O)N[C@@H](CCCCN)C(N)=O, the EC50 (NCI-H358 [2]; nci-h358) is reported as “Not Active”.
C[C@@H]1NC(=O)[C@@H](Cc2ccccc2)NC(=O)[C@@H]2CCCCNC(=O)c3cc(cc(c3)C(=O)N[C@H](Cc3ccc4ccccc4c3)C(=O)N[C@@H](CO)C(=O)N[C@@H](CCC(N)=O)C(=O)N[C@H](Cc3ccc4ccccc4c3)C(=O)N[C@@H](c3ccccc3)C(=O)N2)C(=O)NC[C@@H](C(=O)N[C@@H](CCN)CC(=O)N[C@H](CCCNC(=N)N)C(=O)N[C@@H](Cc2ccc(F)cc2)C(=O)N[C@H](C)C(=O)N[C@@H](CCCCN)C(N)=O)NC(=O)[C@H](CCCNC(=N)N)NC(=O)[C@@H](CCCNC(=N)N)NC1=O showed an EC50 (NCI-H358 [2]; [3]) of 17 µM.
CC(C)[C@@H](NC(=O)[C@H](CO)NC(=O)[C@H](CC(=O)O)NC(=O)[C@@H](Cc1ccc(O)cc1)NC(=O)[C@@H]1CNC(=O)c2cc3cc(c2)C(=O)N[C@H](Cc2ccc4ccccc4c2)C(=O)N[C@@H](CO)C(=O)N[C@@H](CCC(N)=O)C(=O)N[C@H](Cc2ccc4ccccc4c2)C(=O)N[C@@H](c2ccccc2)C(=O)N[C@@H](CCCCNC3=O)C(=O)N[C@H](Cc2ccccc2)C(=O)N[C@@H](C)C(=O)N[C@H](CCCNC(=N)N)C(=O)N[C@@H](CCCNC(=N)N)C(=O)N1)C(=O)N[C@@H](CCCCN)C(N)=O was tested, and the IC50 (GTPase KRas) was “Not Active”.
With C[C@@H]1NC(=O)[C@@H](Cc2ccccc2)NC(=O)[C@@H]2CCCCNC(=O)c3cc(cc(c3)C(=O)N[C@H](Cc3ccc4ccccc4c3)C(=O)N[C@@H](CO)C(=O)N[C@@H](CCC(N)=O)C(=O)N[C@H](Cc3ccc4ccccc4c3)C(=O)N[C@@H](c3ccccc3)C(=O)N2)C(=O)NC[C@@H](C(=O)N2CCC[C@@H]2C(=O)N[C@H](CCCNC(=N)N)C(=O)N[C@H](Cc2ccccc2)C(=O)N[C@H](Cc2ccc(O)cc2)C(N)=O)NC(=O)[C@H](CCCNC(=N)N)NC(=O)[C@@H](CCCNC(=N)N)NC1=O the IC50 (GTPase KRas) was “Not Active”.
C[C@@H]1NC(=O)[C@@H](Cc2ccccc2)NC(=O)[C@@H]2CCCCNC(=O)c3cc(cc(c3)C(=O)N[C@H](Cc3ccc4ccccc4c3)C(=O)N[C@@H](CO)C(=O)N[C@@H](CC(N)=O)C(=O)N[C@H](Cc3ccc4ccccc4c3)C(=O)N[C@@H](c3ccccc3)C(=O)N2)C(=O)NC[C@@H](C(=O)N[C@@H](CC(N)=O)C(=O)N[C@H](CCCNC(=N)N)C(=O)N[C@@H](Cc2cccnc2)C(=O)N[C@H](C)C(N)=O)NC(=O)[C@H](CCCNC(=N)N)NC(=O)[C@@H](CCCNC(=N)N)NC1=O showed an EC50 (NCI-H358 [1]) of 6.6 µM and an IC50 (GTPase KRas; read-out: IC50) of 0.41 µM.
For C[C@@H]1NC(=O)[C@@H](Cc2ccccc2)NC(=O)[C@@H]2CCCCNC(=O)c3cc(cc(c3)C(=O)N[C@H](Cc3ccc4ccccc4c3)C(=O)N[C@@H](CO)C(=O)N[C@@H](CCC(N)=O)C(=O)N[C@H](Cc3ccc4ccccc4c3)C(=O)N[C@@H](c3ccccc3)C(=O)N2)C(=O)NC[C@@H](C(=O)N[C@@H](CCC(=O)O)C(=O)N[C@@H](Cc2cnc[nH]2)C(=O)N2CCC[C@@H]2C(=O)N[C@H](Cc2ccc(O)cc2)C(=O)N[C@@H](CCCCN)C(N)=O)NC(=O)[C@H](CCCNC(=N)N)NC(=O)[C@@H](CCCNC(=N)N)NC1=O, the EC50 (NCI-H358 [2]; nci-h358) was “Not Active”.
With C[C@@H]1NC(=O)[C@@H](Cc2ccccc2)NC(=O)[C@@H]2CCCCNC(=O)c3cc(cc(c3)C(=O)N[C@H](Cc3ccc4ccccc4c3)C(=O)N[C@@H](CO)C(=O)N[C@@H](CC(N)=O)C(=O)N[C@H](Cc3ccc4ccccc4c3)C(=O)N[C@@H](c3ccccc3)C(=O)N2)C(=O)NC[C@@H](C(=O)N[C@@H](CC(N)=O)C(=O)N[C@H](CCCNC(=N)N)C(=O)N[C@@H](Cc2ccccc2)C(=O)N[C@H](C)C(N)=O)NC(=O)[C@H](CCCNC(=N)N)NC(=O)[C@@H](CCCNC(=N)N)NC1=O the EC50 (NCI-H358 [1]) was 8.4 µM and the IC50 (GTPase KRas; read-out: IC50) was 0.28 µM.
With CC(C)[C@@H](NC(=O)C[C@H](CCN)NC(=O)[C@@H]1CNC(=O)c2cc3cc(c2)C(=O)N[C@H](Cc2ccc4ccccc4c2)C(=O)N[C@@H](CO)C(=O)N[C@@H](CCC(N)=O)C(=O)N[C@H](Cc2ccc4ccccc4c2)C(=O)N[C@@H](c2ccccc2)C(=O)N[C@@H](CCCCNC3=O)C(=O)N[C@H](Cc2ccccc2)C(=O)N[C@@H](C)C(=O)N[C@H](CCCNC(=N)N)C(=O)N[C@@H](CCCNC(=N)N)C(=O)N1)C(=O)N[C@H](C)CC(=O)N[C@H](Cc1c[nH]c2ccccc12)C(=O)NCCC(N)=O the EC50 (NCI-H358 [2]; nci-h358) was “Not Active”.
C[C@@H]1NC(=O)[C@@H](Cc2ccccc2)NC(=O)[C@@H]2CCCCNC(=O)c3cc(cc(c3)C(=O)N[C@H](Cc3ccc4ccccc4c3)C(=O)N[C@@H](CO)C(=O)N[C@@H](CC(N)=O)C(=O)N[C@H](Cc3ccc4ccccc4c3)C(=O)N[C@@H](c3ccccc3)C(=O)N2)C(=O)NC[C@@H](C(=O)N[C@@H](CCC(N)=O)C(=O)N[C@H](CCCNC(=N)N)C(=O)N[C@@H](Cc2ccccc2)C(=O)N[C@H](C)C(N)=O)NC(=O)[C@H](CCCNC(=N)N)NC(=O)[C@@H](CCCNC(=N)N)NC1=O showed an EC50 (NCI-H358 [1]) of 7.5 µM and an IC50 (GTPase KRas; read-out: IC50) of 0.23 µM.
Work on CCCC[C@H](NC(=O)CNC(=O)C[C@H](CCC)NC(=O)[C@@H]1CNC(=O)c2cc3cc(c2)C(=O)N[C@H](Cc2ccc4ccccc4c2)C(=O)N[C@@H](CO)C(=O)N[C@@H](CCC(N)=O)C(=O)N[C@H](Cc2ccc4ccccc4c2)C(=O)N[C@@H](c2ccccc2)C(=O)N[C@@H](CCCCNC3=O)C(=O)N[C@H](Cc2ccccc2)C(=O)N[C@@H](C)C(=O)N[C@H](CCCNC(=N)N)C(=O)N[C@@H](CCCNC(=N)N)C(=O)N1)C(=O)N[C@H](CCCNC(=N)N)C(N)=O yielded an EC50 (NCI-H358 [2]; [3]) of 24 µM.
With C[C@@H]1NC(=O)[C@@H](Cc2ccccc2)NC(=O)[C@@H]2CCCCNC(=O)c3cc(cc(c3)C(=O)N[C@H](Cc3ccc4ccccc4c3)C(=O)N[C@@H](CO)C(=O)N[C@@H](CCC(N)=O)C(=O)N[C@H](Cc3ccc4ccccc4c3)C(=O)N[C@@H](c3ccccc3)C(=O)N2)C(=O)NC[C@@H](C(=O)N[C@H](CCCCN)C(=O)N[C@@H](Cc2c[nH]cn2)C(=O)N[C@H](Cc2ccc(O)cc2)C(=O)N[C@H](CCC(=O)O)C(N)=O)NC(=O)[C@H](CCCNC(=N)N)NC(=O)[C@@H](CCCNC(=N)N)NC1=O the IC50 (GTPase KRas) was “Not Active”.
With C[C@@H]1NC(=O)[C@@H](Cc2ccccc2)NC(=O)[C@@H]2CCCCNC(=O)c3cc(cc(c3)C(=O)N[C@H](Cc3ccc4ccccc4c3)C(=O)N[C@@H](CO)C(=O)N[C@@H](CCC(N)=O)C(=O)N[C@H](Cc3ccc4ccccc4c3)C(=O)N[C@@H](c3ccccc3)C(=O)N2)C(=O)NC[C@@H](C(=O)N[C@@H](CCN)CC(=O)N[C@H](CC(N)=O)C(=O)N[C@H](Cc2ccc(O)cc2)C(=O)N[C@@H](C(N)=O)[C@H](C)O)NC(=O)[C@H](CCCNC(=N)N)NC(=O)[C@@H](CCCNC(=N)N)NC1=O the EC50 (NCI-H358 [2]; nci-h358) was “Not Active”.
With C[C@@H]1NC(=O)[C@@H](Cc2ccccc2)NC(=O)[C@@H]2CCCCNC(=O)c3cc(cc(c3)C(=O)N[C@H](Cc3ccc4ccccc4c3)C(=O)N[C@@H](CO)C(=O)N[C@@H](CC(N)=O)C(=O)N[C@H](Cc3ccc4ccccc4c3)C(=O)N[C@@H](c3ccccc3)C(=O)N2)C(=O)NC[C@@H](C(=O)N[C@@H](CCN)CC(=O)N[C@H](CCCNC(=N)N)C(=O)N[C@@H](Cc2ccc(F)cc2)C(=O)N[C@H](C)C(N)=O)NC(=O)[C@H](CCCNC(=N)N)NC(=O)[C@@H](CCCNC(=N)N)NC1=O the EC50 (NCI-H358 [1]) was 6 µM and the IC50 (GTPase KRas; read-out: IC50) was 0.7 µM.
With C[C@@H]1NC(=O)[C@@H](Cc2ccccc2)NC(=O)[C@@H]2CCCCNC(=O)c3cc(cc(c3)C(=O)N[C@H](Cc3ccc4ccccc4c3)C(=O)N[C@@H](CO)C(=O)N[C@@H](CC(N)=O)C(=O)N[C@H](Cc3ccc4ccccc4c3)C(=O)N[C@@H](c3ccccc3)C(=O)N2)C(=O)NC[C@@H](C(=O)N[C@@H](CCN)CC(=O)N[C@H](CCCNC(=N)N)C(=O)N[C@@H](Cc2ccc(F)cc2)C(=O)N[C@H](C)C(=O)N[C@@H](CCCCN)C(N)=O)NC(=O)[C@H](CCCNC(=N)N)NC(=O)[C@@H](CCCNC(=N)N)NC1=O the EC50 (NCI-H358 [1]) was 7.2 µM and the IC50 (GTPase KRas; read-out: IC50) was 0.89 µM.
Work on C[C@@H]1NC(=O)[C@@H](Cc2ccccc2)NC(=O)[C@@H]2CCCCNC(=O)c3cc(cc(c3)C(=O)N[C@H](Cc3ccc4ccccc4c3)C(=O)N[C@@H](CO)C(=O)N[C@@H](CC(N)=O)C(=O)N[C@H](Cc3ccc4ccccc4c3)C(=O)N[C@@H](c3ccccc3)C(=O)N2)C(=O)NC[C@@H](C(=O)N[C@@H](CCN)CC(=O)N[C@H](CCCNC(=N)N)C(=O)N[C@@H](Cc2ccccc2)C(=O)N[C@H](C)C(N)=O)NC(=O)[C@H](CCCNC(=N)N)NC(=O)[C@@H](CCCNC(=N)N)NC1=O yielded an EC50 (NCI-H358 [1]) of 3.2 µM and an IC50 (GTPase KRas; read-out: IC50) of 0.51 µM.
